How the values were obtained:
[1] = molecular target: T1, Prostaglandin G/H synthase 2 (Mus musculus, UniProt Q05769); test: In vitro inhibitory activity against prostaglandin G/H synthase 2 using mouse peritoneal macrophage method
T1 sequence (Q05769 whole entry): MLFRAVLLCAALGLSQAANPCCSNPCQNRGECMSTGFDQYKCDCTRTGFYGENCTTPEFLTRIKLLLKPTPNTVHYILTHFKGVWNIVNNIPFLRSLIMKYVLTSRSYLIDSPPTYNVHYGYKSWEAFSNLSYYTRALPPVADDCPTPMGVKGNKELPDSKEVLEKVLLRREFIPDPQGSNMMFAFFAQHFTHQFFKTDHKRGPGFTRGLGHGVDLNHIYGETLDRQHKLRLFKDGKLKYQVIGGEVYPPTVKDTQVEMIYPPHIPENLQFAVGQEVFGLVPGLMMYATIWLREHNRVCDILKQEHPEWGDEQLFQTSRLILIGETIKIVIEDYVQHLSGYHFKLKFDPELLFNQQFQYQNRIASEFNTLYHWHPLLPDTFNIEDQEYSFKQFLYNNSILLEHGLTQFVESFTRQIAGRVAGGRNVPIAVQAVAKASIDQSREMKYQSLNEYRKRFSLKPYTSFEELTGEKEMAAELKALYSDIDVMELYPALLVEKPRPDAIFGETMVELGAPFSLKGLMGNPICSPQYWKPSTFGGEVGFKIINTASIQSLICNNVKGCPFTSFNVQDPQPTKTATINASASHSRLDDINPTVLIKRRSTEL

[2] = molecular target: T2, Prostaglandin G/H synthase 1 (Mus musculus, UniProt P22437); test: In vitro inhibitory activity against prostaglandin G/H synthase 1 using mouse peritoneal macrophage method
T2 sequence (P22437 whole entry): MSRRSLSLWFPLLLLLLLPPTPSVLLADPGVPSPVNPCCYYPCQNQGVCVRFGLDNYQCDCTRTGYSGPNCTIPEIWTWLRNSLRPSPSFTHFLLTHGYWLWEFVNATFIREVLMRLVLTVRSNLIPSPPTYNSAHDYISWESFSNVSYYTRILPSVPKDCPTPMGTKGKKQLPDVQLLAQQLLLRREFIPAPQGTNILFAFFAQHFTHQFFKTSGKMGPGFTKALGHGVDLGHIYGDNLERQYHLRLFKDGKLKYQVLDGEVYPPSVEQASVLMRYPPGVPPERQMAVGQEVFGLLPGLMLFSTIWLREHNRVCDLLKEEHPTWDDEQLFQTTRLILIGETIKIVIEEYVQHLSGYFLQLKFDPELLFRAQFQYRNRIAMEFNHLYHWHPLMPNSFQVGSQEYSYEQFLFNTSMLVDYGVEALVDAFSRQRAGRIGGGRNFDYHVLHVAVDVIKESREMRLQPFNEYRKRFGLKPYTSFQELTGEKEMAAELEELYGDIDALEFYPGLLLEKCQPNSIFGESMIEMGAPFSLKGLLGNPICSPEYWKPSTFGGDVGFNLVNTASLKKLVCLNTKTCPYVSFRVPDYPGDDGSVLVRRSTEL
How it was run: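 Freshly harvested mouse peritoneal macrophages were the enzyme source. Cells were preincubated 10 min at 37 °C with inhibitor in DMSO, then stimulated with calcium ionophore A23187 for 10 min. The reaction was stopped with indomethacin in 0.1% BSA buffer and centrifuged, and supernatant TXB₂ was measured by ELISA.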

Rattus norvegicus [3] = test: Inhibition of carrageenan-induced rat foot oedema following 3 mg/kg administration.; type: functional
How it was run: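 Male SD rats (160 ~ 190 g) were fasted overnight and given compound in 1% methylcellulose by oral gavage, at least 5 animals per group. One hour later, 0.05 mL of 1% carrageenan in saline was injected subplantar into the right hindpaw. Paw swelling was measured by plethysmometer 4 h after dosing and expressed as % inhibition.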

Rattus norvegicus [4] = test: Antiinflammatory activity was determined by measuring adjuvant-induced arthritis in rats using therapeutic method; dose administered daily once; type: functional
How it was run: (§1)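 Therapeutic adjuvant arthritis in male SD rats (160 ~ 190 g). On day 0, 0.1 mL of 1% heat-killed M. butyricum in incomplete Freund's adjuvant was injected subplantar into the right hindpaw. On day 14, rats with left hindpaw swelling over 0.37 mL were selected and randomized. Daily treatment ran from day 14 to day 22, and % inhibition was taken from day-22 foot volumes.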

Rattus norvegicus [5] = test: Antiinflammatory activity was determined by measuring adjuvant-induced arthritis in rats using preventive method; Range is 0.1~0.2 (dose administered daily twice); type: functional
How it was run: (§2)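 Preventive adjuvant arthritis in male Lewis rats (200 ~ 210 g), 10 per group. On day 0, 0.1 mL of 1% heat-killed M. butyricum in incomplete Freund's adjuvant was injected subplantar into the right hindpaw. Oral gavage dosing ran from day -1 to day 16. Left hindpaw volume was measured by plethysmometer on day 17, and % inhibition versus control was calculated.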

Rattus norvegicus [6] = test: Antiinflammatory activity was determined by measuring adjuvant-induced arthritis in rats using therapeutic method; (dose administered daily once); type: functional; how it was run: as §1
Rattus norvegicus [7] = test: Antiinflammatory activity was determined by measuring adjuvant-induced arthritis in rats using preventive method; Range is 0.2~0.3 (dose administered daily twice ); type: functional; how it was run: as §2
Rattus norvegicus [8] = test: Ability of compound to cause gastric ulcerogenicity was determined in rats at 30 mg/kg when administered daily once; type: functional, Stomach
How it was run: (§3)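 Male SD rats (130 ~ 140 g) were dosed by oral gavage for 7 days, with compound suspended in 1% methylcellulose. Rats were fasted overnight before necropsy and killed 4 h after the last dose. Stomachs were scored for ulceration on a scale where 1 is an apparently normal stomach and 2 is pinpoint ulcers only.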

Rattus norvegicus [9] = test: Antiinflammatory activity was determined by measuring adjuvant-induced arthritis in rats using therapeutic method; dose administered daily twice; type: functional; how it was run: as §1
Rattus norvegicus [10] = test: Antiinflammatory activity was determined by measuring adjuvant-induced arthritis in rats using preventive method; dose administered daily twice; type: functional; how it was run: as §2
Rattus norvegicus [11] = test: Ability of compound to cause gastric ulcerogenicity was determined in rats at 5 mg/kg when administered daily once; type: functional, Stomach; how it was run: as §3
Rattus norvegicus [12] = test: Antiinflammatory activity was determined by measuring adjuvant-induced arthritis in rats using preventive method; dose administered daily once; type: functional; how it was run: as §2
Rattus norvegicus [13] = test: Ability of compound to cause gastric ulcerogenicity was determined in rats at 5 mg/kg; type: functional, Stomach; how it was run: as §3

SMILES	IC50 [1]	IC50 [2]	inhibition in vivo at 3 mg/kg (Rattus norvegicus [3])	other results
CC1(C)OC(c2ccc(S(C)(=O)=O)cc2)=C(c2cccnc2)C1=O	1460 nM	29100 nM	–	–
CC1(C)OC(c2ccc(S(N)(=O)=O)cc2)=C(c2ccccc2)C1=O	23.3 nM	178 nM	–	–
CCC1(C)OC(c2ccc(S(C)(=O)=O)cc2)=C(c2cc(Cl)cc(Cl)c2)C1=O (stereo unspecified)	70.5 nM	47000 nM	–	–
Cc1cccc(C2=C(c3ccc(S(C)(=O)=O)cc3)OC3(CCCCC3)C2=O)c1	–	7570 nM	–	–
CCC1(C)OC(c2ccc(S(C)(=O)=O)cc2)=C(c2cccc(Cl)c2)C1=O (stereo unspecified)	–	–	23%	–
Cn1cc(C2=C(c3ccc(S(N)(=O)=O)cc3)OC(C)(C)C2=O)cn1	–	–	29%	–
CC1(C)OC(c2ccc(S(N)(=O)=O)cc2)=C(c2ccc(F)c(F)c2)C1=O	18.5 nM	5010 nM	–	–
CC1(C)OC(c2ccc(S(N)(=O)=O)cc2F)=C(c2cc(F)cc(F)c2)C1=O	–	–	32%	–
CC1(C)OC(c2ccc(S(C)(=O)=O)cc2)=C(c2ccc(F)c(Cl)c2)C1=O	760 nM	7600 nM	31%	–
CC1(C)OC(c2ccc(S(N)(=O)=O)cc2F)=C(c2ccccc2)C1=O	–	55300 nM	–	–
Cc1cccc(C2=C(c3ccc(S(C)(=O)=O)cc3)OC3(CCCC3)C2=O)c1	–	–	26%	–
CC1(C)OC(c2ccc(S(C)(=O)=O)cc2)=C(c2cccc(Cl)c2)C1=O	–	–	16%	–
CC1(C)OC(c2ccc(S(C)(=O)=O)cc2)=C(c2ccc(Br)cc2)C1=O	71.2 nM	71.2 nM	–	–
CC1(C)OC(c2ccc(S(N)(=O)=O)c(F)c2)=C(c2cccc(F)c2)C1=O	–	–	27%	–
CS(=O)(=O)c1ccc(C2=C(c3ccccc3)C(=O)C3(CCCCC3)O2)cc1	5230 nM	26100 nM	–	–
CC1(C)OC(c2ccc(S(N)(=O)=O)c(F)c2)=C(c2cc(F)cc(F)c2)C1=O	–	–	31%	–
CC1(C)OC(c2ccc(S(C)(=O)=O)c(F)c2)=C(c2cccc(Cl)c2)C1=O	–	–	28%	–
CC1(C)OC(c2ccc(S(C)(=O)=O)c(F)c2)=C(c2cc(F)cc(F)c2)C1=O	–	–	–	ED50 (Rattus norvegicus [4]): > 0.1 mg/kg/day
CCC1(C)OC(c2ccc(S(C)(=O)=O)cc2)=C(c2cccc(C(F)(F)F)c2)C1=O (stereo unspecified)	–	23600 nM	–	–
CC1(C)OC(c2ccc(S(N)(=O)=O)cc2)=C(c2ccsc2)C1=O	343 nM	13700 nM	–	–

SMILES	IC50 [1]	IC50 [2]	inhibition in vivo at 3 mg/kg (Rattus norvegicus [3])	other results
CC(=O)c1ccc(C2=C(c3ccc(S(N)(=O)=O)cc3)OC(C)(C)C2=O)cc1	33.7 nM	675 nM	26%	–
CC1(C)OC(c2ccc(S(N)(=O)=O)cc2)=C(c2cccc(C(F)(F)F)c2)C1=O	26.7 nM	1990 nM	–	–
Cn1cc(C2=C(c3ccc(S(C)(=O)=O)cc3)OC(C)(C)C2=O)cn1	1440 nM	86600 nM	36%	ED50 (Rattus norvegicus [4]): ~0.3 mg/kg/day
CCCCc1ccc(C2=C(c3ccc(S(C)(=O)=O)cc3)OC(C)(C)C2=O)cc1	–	–	8%	–
CC(=O)c1ccc(C2=C(c3ccc(S(C)(=O)=O)cc3)OC(C)(C)C2=O)cc1	–	–	–	ED50 (Rattus norvegicus [5]): 0.1 mg/kg/day
CS(=O)(=O)c1ccc(C2=C(c3cccc(F)c3)C(=O)C3(CCCC3)O2)cc1	7760 nM	7760 nM	–	–
CCC1(CC)OC(c2ccc(S(C)(=O)=O)cc2)=C(c2ccccc2)C1=O	13500 nM	81000 nM	–	–
CCC1(CC)OC(c2ccc(S(C)(=O)=O)cc2)=C(c2cccc(C)c2)C1=O	1300 nM	26000 nM	–	–
CC1(C)OC(c2ccc(S(N)(=O)=O)cc2)=C(c2cccc(Cl)c2)C1=O	–	–	39%	ED50 (Rattus norvegicus [4]): 0.03 mg/kg/day
CC1(C)OC(c2ccc(S(C)(=O)=O)cc2)=C(c2cccc(F)c2)C1=O	–	–	36%	ED50 (Rattus norvegicus [6]): 0.07 mg/kg/day; ED50 (Rattus norvegicus [7]): 0.3 mg/kg/day; Activity (Rattus norvegicus [8]): 1.8
CC1(C)OC(c2ccc(S(C)(=O)=O)cc2)=C(c2cc(F)cc(F)c2)C1=O	–	–	34%	Activity (Rattus norvegicus [8]): 1.8
CC(=O)c1cccc(C2=C(c3ccc(S(C)(=O)=O)cc3)OC(C)(C)C2=O)c1	–	–	22%	–
CC1(C)OC(c2ccc(S(C)(=O)=O)cc2)=C(c2cccc(C(F)(F)F)c2)C1=O	–	–	31%	–
Cc1ccc(-c2cc(C(F)(F)F)nn2-c2ccc(S(N)(=O)=O)cc2)cc1 [CELECOXIB]	–	–	34%	ED50 (Rattus norvegicus [9]): 0.37 mg/kg/day
Cc1ccc(-c2ncc(Cl)cc2-c2ccc(S(C)(=O)=O)cc2)cn1 [ETORICOXIB]	–	–	–	ED50 (Rattus norvegicus [10]): 0.7 mg/kg/day
COc1ccc2c(c1)c(CC(=O)O)c(C)n2C(=O)c1ccc(Cl)cc1 [INDOMETHACIN]	–	–	45%	Activity (Rattus norvegicus [11]): 3.5
Cc1cnc(NC(=O)C2=C(O)c3ccccc3S(=O)(=O)N2C)s1 [MELOXICAM]	–	–	–	ED50 (Rattus norvegicus [12]): 0.28 mg/kg/day
CC1(C)OC(c2ccc(S(N)(=O)=O)cc2)=C(c2cccc(F)c2)C1=O [POLMACOXIB]	8.3 nM	830 nM	47%	ED50 (Rattus norvegicus [4]): 0.02 mg/kg/day; ED50 (Rattus norvegicus [10]): 0.1 mg/kg/day; ED50 (Rattus norvegicus [9]): 0.01 mg/kg/day; Activity (Rattus norvegicus [13]): 1.5
CS(=O)(=O)c1ccc(C2=C(c3ccccc3)C(=O)OC2)cc1 [ROFECOXIB]	–	–	–	ED50 (Rattus norvegicus [10]): 0.74 mg/kg/day
Cc1onc(-c2ccccc2)c1-c1ccc(S(N)(=O)=O)cc1 [VALDECOXIB]	–	–	–	ED50 (Rattus norvegicus [9]): 0.032 mg/kg/day
